Assay outcomes deposited in PubChem BioAssay by Broad Institute.
A selection: hits, their analogues and other compounds. The true share with any hit is near 3.6%.
T cruzi repl: T. cruzi replication inhibition. T. cruzi beta-gal in NIH3T3, luminescence, 90 h. inhibition, % (concentration not given with the values). 1.4% of 300,000 active;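 active = mean inhibition across valid replicates above about 55%, limit read from the data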;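 also: signal also drops with host cell toxicity which is not excluded here; 0% = plate median of DMSO wells and 100% = zero luminescence signal; higher percent means less beta-gal luminescence so fewer parasites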
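Assay system: NIH/3T3 host cells with β-galactosidase reporter T. cruzi; input: 5,000 host fibroblasts per well; compound: single 50 nL compound addition per well in DMSO; timing: ≥90 h infection period, 3 h prior cell attachment; measured by: GalScreen β-gal luminescence, detergent lysis, 60 min; evaluation: percent inhibition of parasite-derived β-gal signal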
HIF activator: HIF pathway transcriptional activation; U2OS HRE-luciferase reporter, luminescence; normalized: DMSO 0%, desferrioxamine 100%; activation, % at 7.5 µM (by protocol); 0.32% of 300,000 active; AID 1910;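 active = mean activation of at least 10% of the iron chelator positive control signal, with at least half of replicates also reaching 10%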
Beta cell apopt: beta cell apoptosis inhibition; INS-1E cytokine-induced death, ATP luminescence, 48 h; percent of positive-control rescue, neutral wells zero; protection from apoptosis, % (concentration not given with the values); 0.8% of 300,000 active; AID 435005;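 active = Every replicate reaches about 75%, or at least half do and their mean reaches it too, limit read from the data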;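 also: 0% = cytokine-treated negative control wells and 100% = positive control rescue; higher means more ATP so stronger rescue from cytokine killing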
SKKanGAS inh: SKKanGAS growth inhibition; S. pyogenes SKKanGAS, kanamycin growth, BacTiter-Glo, 6 h; inhibition, % at 7.5 µM; 1.3% of 300,000 active;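 active = mean replicate score, as percent of positive control median, at least 50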;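 also: strain carries kanamycin resistance gene driven by streptokinase promoter and grows in 40 µg/ml kanamycin; loss of luminescence reflects streptokinase promoter inhibition or plain growth inhibition; 0% = median of DMSO wells and 100% = positive control at its reference dose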
PfHsp90 set2: growth inhibition of yeast expressing Plasmodium Hsp90. S. cerevisiae expressing PfHsp90, BacTiter-Glo ATP, 48 h; yeast lacking PDR1 and PDR3 efflux regulators. inhibition, % at 9.4 µM. 0.32% of 310,000 active;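 active = every replicate shows inhibition above about 80%, whatever the replicate mean, limit read from the data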;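 also: 0% = DMSO neutral controls and 100% = 20 µM radicicol positive controls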
CSC inhib: cancer stem cell inhibition; cancer stem cell-like cells viability, luminescence; inhibition, % at 7.5 µM; 1.1% of 300,000 active; AID 2717; in the data active = inhibition above about 75%; tested in HMLE shEcad cells
The depositor's hits bear a star; ? = inconclusive; / = no result given.

SMILES	T cruzi repl	HIF activator	Beta cell apopt	SKKanGAS inh	PfHsp90 set2	CSC inhib
COC(=O)c1c(-c2cccc3ccccc23)csc1NC(=O)Cc1ccc(OC)c(OC)c1	57*	0	24	-7	-12	37
CC(NC(=O)c1ccccc1)C(=O)NC1CCCc2ccccc21 (centres undefined)	/	/	/	/	2	/
Nc1nc(-c2ccccc2)c(-c2ccccc2)s1	-25	2	/	8	-36	8
COc1ccc(NS(=O)(=O)c2cc(-c3cnc(C4CC4)o3)ccc2C)cc1	-2	-1	17	-3	11	80*
COC(=O)c1c(NC(NC(=O)C(C)C)C(Cl)(Cl)Cl)sc2c1CCC2 (centres undefined)	9	-1	6	28	-31	16
CCN1CCN(c2ccc(S(=O)(=O)N3CCCCC3)cc2NC(=O)COc2ccccc2)CC1	58*	0	/	-1	/	-6
Cn1c(CCN2CCN(c3ccccn3)CC2)nc2cc(NS(=O)(=O)c3ccccc3)ccc21	3	0	3	0	-2	7
S=C(NCCc1ccccc1)N/N=C/c1ccc(Cl)cc1	0	1	1	65*	-7	22
Cc1ccc(S(=O)(=O)c2c(C)nn(C(C)(C)C)c2OC(=O)c2cccs2)cc1	2	0	-11	4	2	84*
CCC(C)(C)NC(=O)Cn1c(=O)oc2cc(S(=O)(=O)N3CC(C)CC(C)C3)ccc21 (centres undefined)	6	0	-1	5	-9	-12
COCc1nnc(NC(=O)c2cc(Cl)ccc2OC)s1	-5	877*	-3	-8	/	-12
CNc1nc(N/N=C/c2cc3c(cc2[N+](=O)[O-])OCO3)nc(Nc2ccccc2)n1	72*	-9	98*	0	-20	-4
COc1cc(OC)c(OC)cc1/C=C1\CC(C)C/C(=C\c2cc(OC)c(OC)cc2OC)C1=O (centres undefined)	59*	3	14	56*	-7	12
O=S(=O)(NCC(c1cccnc1)N1CCN(Cc2ccccc2)CC1)c1ccc(Cl)cc1 (centres undefined)	58*	0	0	1	3	11
Cc1ccc(OCC(=O)NNC(=S)NC(=O)c2cccs2)c(C)c1	-8	0	6	87*	-86	?
Cc1ccc(CNS(=O)(=O)c2cc3c4c(c2)CCN4C(=O)CC3)cc1	-20	-11	-2	-3	31	-5
CCCOc1ccc(OCCOCCN2CCc3ccccc3C2)cc1	71*	0	9	-6	/	26
NC(N)=N/N=C/c1cccc([N+](=O)[O-])c1O	34	0	-7	4	-33	-16
COc1ccccc1C1C([N+](=O)[O-])=CC([N+](=O)[O-])=CN1C (centres undefined)	-11	0	3	9	19	-4
CCOC(=O)C(=O)NNc1ccc(Cl)cc1	48	0	-1	3	6	82*
COc1cc2oc3ccc(C#Cc4ccc(N)cc4)cc3c(=O)c2cc1OC	13	1	/	78*	-31	4
O=C(CCS(=O)(=O)c1ccccc1)Nc1nc2cc3c(cc2s1)OCCO3	-5	1	-3	61*	2	-3
COc1ccc(Sc2nc(-c3ccccn3)ncc2OC)cc1	63*	0	90*	11	7	-7
CCOc1ccc(CN(CCC#N)C(=S)NC(=O)c2ccccc2)cc1	4	0	19	0	-17	9
CN(C)c1ccc(C(O)c2cc3ccccc3s2)cc1 (centres undefined)	/	/	/	/	4	/
SMILES	T cruzi repl	HIF activator	Beta cell apopt	SKKanGAS inh	PfHsp90 set2	CSC inhib
Cn1cccc1C(=O)NCC(c1ccco1)N1CCCCC1 (centres undefined)	-12	1	/	-11	-19	-9
Oc1ccc(/C=N/n2cnn(Cc3ccccc3Cl)c2=S)c(O)c1	-18	0	-9	4	10	78*
O=C(Nc1ccc([N+](=O)[O-])cn1)c1cc(-c2cccc(Cl)c2)nc2ccccc12	56*	0	2	9	1	14
CCn1c(=O)c(C(=O)NNC(=O)c2ccccc2Br)c(O)c2ccccc21	-5	0	1	90*	0	/
Cn1c(-c2cccc3ccccc23)n[nH]c1=S	5	-1	1	-3	-13	0
CC1CCCCN1c1cc(C#N)c(C#N)cc1[N+](=O)[O-] (centres undefined)	2	0	7	12	/	81*
O=C(COC(=O)c1cc(=O)[nH]c2ccccc12)c1cccs1	-9	0	-4	-5	9	-13
CCOC(=O)c1c(C)n(-c2ccc(C)cc2)c2c(C(C(C)=O)C(=O)O)c(Br)c(O)c(O)c12 (centres undefined)	9	0	0	8	-17	17
Cc1c(C)c2cccnc2c2ncccc12	/	/	100*	/	124*	/
N=NC(=O)c1ccccc1Nc1c(O)[nH]c2ccccc12	/	/	/	/	29	/
CC1CCN(CC(=O)Nc2ccccc2Sc2ccccc2)CC1	26	-3	-4	2	8	117*
COc1cccc(CNC(=O)CN2CCC(c3nc4ccc(C)cc4[nH]3)CC2)c1	55*	-1	/	-5	6	-5
O=C(CCN1C(=O)COc2ccccc21)NCc1cccnc1	-11	0	-6	-1	-3	-8
Oc1ccc(N=Nc2ccc3c(c2)OCCO3)c2cccnc12	83*	14*	/	88*	-58	/
COc1cccc(-c2nc(N3CC(C)CC(C)C3)c3ccccc3n2)c1O (centres undefined)	55*	0	/	65*	7	/
Cc1ccc(NC2=Nc3ccccc3N3C2=Nc2c(c(C)nn2-c2ccccc2)C3c2ccc(O)c(O)c2)cc1 (centres undefined)	/	/	/	/	-8	/
CCOc1ccc(NC(=O)CN(C)C(=O)C2CC(=O)N(c3ccc4c(c3)OCCO4)C2)cc1OCC (centres undefined)	-13	0	-1	52*	10	-6
O=c1c2ccccc2nc(/C=C/c2ccc([N+](=O)[O-])cc2)n1CCCO	9	0	-1	3	9	-8
CCOC(=O)c1cccc(Nc2nc(-c3cccnc3)nc3ccccc23)c1	32	1	42	13	4	92*
CCN(C(=O)CSc1nnc(C)c(=O)[nH]1)c1cccc2ccccc12	/	/	-1	/	-5	7
CNC(=S)NNC(=O)Cc1ccc(OC)cc1	-2	0	1	8	-2	-2
CC(C)(C)c1ccc(NNC(=O)C2CCC2)cc1	13	0	109*	40	11	27
Cc1cc(C)c(S(=O)(=O)N2CCN(C(=O)c3cc4ccccc4oc3=O)CC2)c(C)c1	/	/	-3	/	10	-14
COc1ccc2[nH]c(C(O)(Cc3cccnc3)Cc3cccnc3)cc2c1	57*	-1	-1	1	-6	3
